How the values were obtained:
[1] = Inhibition of Hepatitis C virus genotype 1a H77 recombinant NS3/4A protease expressed in Escherichia coli BL21 (DE3) cell using Ac-Asp-Glu-Asp(EDANS)-Glu-Glu-Abu[C(O)-O]-Ala-Ser-Lys(DABCYL)-NH2 as substrate by FRET assay; set-up: species or system Hepatitis C virus (isolate H77)
[2] = test system: Hepatitis C virus; assay: Antiviral activity against Hepatitis C virus genotype 1b Con1 after 4 days by cell-based replicon assay; type: functional, organism-based, Hepacivirus hominis; conditions: isolate Con1, 96 h
[3] = Cytotoxicity against human HuH7 cells; type: cell-based; conditions: Huh-7 cells
[4] = AUC in intraduodenally dosed Sprague-Dawley rat plasma measured over 4 hrs by LC/MS/MS analysis; type: ADME, organism-based; set-up: time < 4 hr, route intraduodenal; conditions: Sprague-Dawley, plasma
Summary of the method: (§1)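 Abbreviated rat screen: surgically prepared rats were dosed intraduodenally. Plasma was sampled over 4 h, and liver was collected at the 4 h end point. Plasma was precipitated with two volumes of ACN plus internal standard. Liver was weighed and homogenized in 2 volumes of 20% Hanks buffered salt solution/80% ACN. Both were quantified by LC/MS/MS.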

[5] = test system: Liver; assay: Drug uptake in intraduodenally dosed Sprague-Dawley rat liver measured per gm of tissue over 4 hrs by LC/MS/MS analysis; type: ADME, organism-based; conditions: in vivo, other; summary of the method: as §1

C=C[C@@H]1C[C@]1(NC(=O)[C@@H]1C[C@@H](Oc2ccncc2)CN1C(=O)[C@@H](NC(=O)OC(C)(C)C)C(C)(C)C)C(=O)NS(=O)(=O)C1CC1
IC50 [1]: 84 nM
EC50 [2]: 25000 nM

C=C[C@@H]1C[C@]1(NC(=O)[C@@H]1C[C@@H](Oc2cc(-c3ccccc3)nc3cc(OC)ccc23)CN1C(=O)[C@@H](NC(=O)OC(C)(C)C)C(C)(C)C)C(=O)NS(=O)(=O)C(C)C
IC50 [1]: 19 nM
EC50 [2]: 97 nM

C=C[C@@H]1C[C@]1(NC(=O)[C@@H]1C[C@@H](Oc2cc(-c3ccccc3)nc3cc(OC)ccc23)CN1C(=O)[C@@H](NC(=O)OC(C)(C)C)C(C)(C)C)C(=O)NS(C)(=O)=O
IC50 [1]: 36 nM
EC50 [2]: 600 nM

COc1ccc2c(O[C@@H]3C[C@@H](C(=O)NC4(C(=O)NS(=O)(=O)C5CC5)CC4)N(C(=O)[C@@H](NC(=O)OC(C)(C)C)C(C)(C)C)C3)cc(-c3ccccc3)nc2c1
IC50 [1]: 12 nM
EC50 [2]: 437 nM

C=C[C@@H]1C[C@]1(NC(=O)[C@@H]1C[C@@H](Oc2nccc3cc(C(=O)N(C)C)ccc23)CN1C(=O)[C@@H](NC(=O)OC(C)(C)C)C(C)(C)C)C(=O)NS(=O)(=O)C1CC1
IC50 [1]: 476 nM
EC50 [2]: 11000 nM
CC50 [3]: > 100000 nM

C=C[C@@H]1C[C@]1(NC(=O)[C@@H]1C[C@@H](Oc2nccc3cc(-n4cccn4)ccc23)CN1C(=O)[C@@H](NC(=O)OC(C)(C)C)C(C)(C)C)C(=O)NS(=O)(=O)C1CC1
IC50 [1]: 4 nM
EC50 [2]: 64 nM
CC50 [3]: 94000 nM

C=C[C@@H]1C[C@]1(NC(=O)[C@@H]1C[C@@H](Oc2nccc3cc(C)ccc23)CN1C(=O)[C@@H](NC(=O)OC(C)(C)C)C(C)(C)C)C(=O)NS(=O)(=O)C1CC1
IC50 [1]: 4 nM
EC50 [2]: 100 nM
CC50 [3]: 92000 nM

C=C[C@@H]1C[C@]1(NC(=O)[C@@H]1C[C@@H](Oc2ccnc3cc(OC)ccc23)CN1C(=O)[C@@H](NC(=O)OC(C)(C)C)C(C)(C)C)C(=O)NS(=O)(=O)C1CC1
IC50 [1]: 5 nM
EC50 [2]: 26 nM
AUC at 4 h [4]: 0.015 µM·h
Drug uptake [5]: 620 ng

C=C[C@@H]1C[C@]1(NC(=O)[C@@H]1C[C@@H](Oc2nccc3cc(O)ccc23)CN1C(=O)[C@@H](NC(=O)OC(C)(C)C)C(C)(C)C)C(=O)NS(=O)(=O)C1CC1
IC50 [1]: 3 nM
EC50 [2]: 67 nM
CC50 [3]: > 100000 nM

C=C[C@@H]1C[C@]1(NC(=O)[C@@H]1C[C@@H](Oc2ccnc(-c3ccccc3)c2)CN1C(=O)[C@@H](NC(=O)OC(C)(C)C)C(C)(C)C)C(=O)NS(=O)(=O)C1CC1
IC50 [1]: 10 nM
EC50 [2]: 267 nM
Drug uptake [5]: 319 ng

C=C[C@@H]1C[C@]1(NC(=O)[C@@H]1C[C@@H](Oc2nccc3c(F)cccc23)CN1C(=O)[C@@H](NC(=O)OC(C)(C)C)C(C)(C)C)C(=O)NS(=O)(=O)C1CC1
IC50 [1]: 55 nM
EC50 [2]: 94 nM
CC50 [3]: > 100000 nM

C=C[C@@H]1C[C@]1(NC(=O)[C@@H]1C[C@@H](Oc2ncc(Cl)c3ccccc23)CN1C(=O)[C@@H](NC(=O)OC(C)(C)C)C(C)(C)C)C(=O)NS(=O)(=O)C1CC1
IC50 [1]: 8 nM
EC50 [2]: 41 nM
CC50 [3]: 45000 nM

C=C[C@@H]1C[C@]1(NC(=O)[C@@H]1C[C@@H](Oc2cc(-c3ccccc3)nc3cc(OC)ccc23)CN1C(=O)[C@@H](NC(=O)OC)C(C)(C)C)C(=O)NS(=O)(=O)C1CC1
IC50 [1]: 1 nM
EC50 [2]: 32 nM
AUC at 4 h [4]: 0.009 µM·h
Drug uptake [5]: 156 ng

C=C[C@@H]1C[C@]1(NC(=O)[C@@H]1C[C@@H](Oc2cc(-c3ccccc3)nc3cc(OC)ccc23)CN1C(=O)[C@@H](N)C(C)(C)C)C(=O)NS(=O)(=O)C1CC1
IC50 [1]: 30 nM
EC50 [2]: 860 nM

C=C[C@@H]1C[C@]1(NC(=O)[C@@H]1C[C@@H](Oc2nccc3c(N4CCOCC4)cccc23)CN1C(=O)[C@@H](NC(=O)OC(C)(C)C)C(C)(C)C)C(=O)NS(=O)(=O)C1CC1
IC50 [1]: 96 nM
EC50 [2]: 966 nM
CC50 [3]: > 100000 nM

C=C[C@@H]1C[C@]1(NC(=O)[C@@H]1C[C@@H](Oc2cc(-c3ccccc3)nc3cc(OC)ccc23)CN1C(=O)CNC(=O)OC(C)(C)C)C(=O)NS(=O)(=O)C1CC1
IC50 [1]: 16 nM
EC50 [2]: 893 nM

C=C[C@@H]1C[C@]1(NC(=O)[C@@H]1C[C@@H](Oc2cc(-c3ccccc3)nc3cc(OC)ccc23)CN1C(=O)[C@@H](NC(=O)OC(C)(C)C)C(C)(C)C)C(=O)NS(=O)(=O)C1CCCC1
IC50 [1]: 71 nM
EC50 [2]: 170 nM

C=C[C@@H]1C[C@]1(NC(=O)[C@@H]1C[C@@H](Oc2cc(-c3ccccc3)nc3cc(OC)ccc23)CN1C(=O)[C@@H](NC(=O)OC(C)(C)C)C(C)(C)C)C(=O)NS(=O)(=O)C1CCCCC1
IC50 [1]: 149 nM
EC50 [2]: 210 nM

C=C[C@@H]1C[C@]1(NC(=O)[C@@H]1C[C@@H](Oc2cc(-c3ccccc3)nc3cc(OC)ccc23)CN1C(=O)[C@@H](NC(=O)OC(C)(C)C)C(C)(C)C)C(=O)NS(=O)(=O)CC
IC50 [1]: 6 nM
EC50 [2]: 133 nM

C=C[C@@H]1C[C@]1(NC(=O)[C@@H]1C[C@@H](Oc2nccc3cc(Cl)ccc23)CN1C(=O)[C@@H](NC(=O)OC(C)(C)C)C(C)(C)C)C(=O)NS(=O)(=O)C1CC1
IC50 [1]: 36 nM
EC50 [2]: 833 nM
CC50 [3]: 44000 nM

C=C[C@@H]1C[C@]1(NC(=O)[C@@H]1C[C@@H](Oc2nccc3cc(C#N)ccc23)CN1C(=O)[C@@H](NC(=O)OC(C)(C)C)C(C)(C)C)C(=O)NS(=O)(=O)C1CC1
IC50 [1]: 4 nM
EC50 [2]: 586 nM
CC50 [3]: > 100000 nM

C=C[C@@H]1C[C@]1(NC(=O)[C@@H]1C[C@H](Oc2nccc3cc(OC)ccc23)CN1C(=O)[C@@H](NC(=O)OC(C)(C)C)C(C)(C)C)C(=O)NS(=O)(=O)C1CC1
IC50 [1]: 5000 nM
AUC at 4 h [4]: 0.25 µM·h
Drug uptake [5]: 3058 ng

C=C[C@@H]1C[C@]1(NC(=O)[C@@H]1C[C@@H](Oc2cc(-c3ccccc3)nc3cc(OC)ccc23)CN1C(=O)[C@@H](NC(=O)OC(C)(C)C)C(C)(C)C)C(=O)NS(=O)(=O)c1ccccc1
IC50 [1]: 8 nM
EC50 [2]: 20 nM

C=C[C@@H]1C[C@]1(NC(=O)[C@@H]1C[C@@H](Oc2cc(-c3ccccc3)nc3cc(OC)ccc23)CN1C(=O)[C@@H](NC(=O)OC(C)(C)C)C(C)(C)C)C(=O)NS(=O)(=O)C1CCC1
IC50 [1]: 7 nM
EC50 [2]: 29 nM

C=C[C@@H]1C[C@]1(NC(=O)[C@@H]1C[C@@H](Oc2nccc3cc(C(C)(C)C)ccc23)CN1C(=O)[C@@H](NC(=O)OC(C)(C)C)C(C)(C)C)C(=O)NS(=O)(=O)C1CC1
IC50 [1]: 31 nM
EC50 [2]: 209 nM
CC50 [3]: 15000 nM

C=C[C@@H]1C[C@]1(NC(=O)[C@@H]1C[C@@H](Oc2nccc3ccc(C)cc23)CN1C(=O)[C@@H](NC(=O)OC(C)(C)C)C(C)(C)C)C(=O)NS(=O)(=O)C1CC1
IC50 [1]: 7 nM
EC50 [2]: 100 nM
CC50 [3]: 86000 nM

C=C[C@@H]1C[C@]1(NC(=O)[C@@H]1C[C@@H](Oc2nc(-c3ccccc3)cc3ccccc23)CN1C(=O)[C@@H](NC(=O)OC(C)(C)C)C(C)(C)C)C(=O)NS(=O)(=O)C1CC1
IC50 [1]: 3 nM
EC50 [2]: 9 nM
CC50 [3]: 12000 nM

C=C[C@@H]1C[C@]1(NC(=O)[C@@H]1C[C@@H](Oc2nccc3cccc(C)c23)CN1C(=O)[C@@H](NC(=O)OC(C)(C)C)C(C)(C)C)C(=O)NS(=O)(=O)C1CC1
IC50 [1]: 149 nM
EC50 [2]: 500 nM
CC50 [3]: > 100000 nM

C=C[C@@H]1C[C@]1(NC(=O)[C@@H]1C[C@@H](Oc2ccc3ccccc3n2)CN1C(=O)[C@@H](NC(=O)OC(C)(C)C)C(C)(C)C)C(=O)NS(=O)(=O)C1CC1
IC50 [1]: 23 nM
EC50 [2]: 268 nM
AUC at 4 h [4]: 0.279 µM·h
Drug uptake [5]: 52094 ng

— ChEMBL document CHEMBL3124900, “Discovery and early clinical evaluation of BMS-605339, a potent and orally efficacious tripeptidic acylsulfonamide NS3 protease inhibitor for the treatment of hepatitis C virus infection” (J Med Chem, 2014)
